# Screens as filed in PubChem BioAssay.
# FXIa inh – inhibitors of human coagulation factor XIa | purified FXIa, Boc-Glu-Ala-Arg-AMC fluorogenic substrate | inhibition, % at 5 µM | 220,000 tested, 0.14% active | AID 798;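 active = inhibition of at least 40%; inactive = inhibition below 40%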;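 note: fluorescence of freed AMC excited at 355 nm; 0% = enzyme without compound and 100% = no enzyme blank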
# Calpain2 inh – inhibitors of pig calpain II. purified calpain II, fluorogenic peptide substrate, 30 min. inhibition, % at 16 µM. 220,000 tested, 0.37% active;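 active = inhibition above about 50%, limit read from the data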
# Furin inhibitor – blocks human furin protease activity. 220,000 tested, 0.061% active. AID 463115. purified furin, fluorogenic substrate cleavage. inhibition, % at 20 µM or 30 µM; in the data active = inhibition above about 25%
# Target sequence (P09958 108-714 limits assumed): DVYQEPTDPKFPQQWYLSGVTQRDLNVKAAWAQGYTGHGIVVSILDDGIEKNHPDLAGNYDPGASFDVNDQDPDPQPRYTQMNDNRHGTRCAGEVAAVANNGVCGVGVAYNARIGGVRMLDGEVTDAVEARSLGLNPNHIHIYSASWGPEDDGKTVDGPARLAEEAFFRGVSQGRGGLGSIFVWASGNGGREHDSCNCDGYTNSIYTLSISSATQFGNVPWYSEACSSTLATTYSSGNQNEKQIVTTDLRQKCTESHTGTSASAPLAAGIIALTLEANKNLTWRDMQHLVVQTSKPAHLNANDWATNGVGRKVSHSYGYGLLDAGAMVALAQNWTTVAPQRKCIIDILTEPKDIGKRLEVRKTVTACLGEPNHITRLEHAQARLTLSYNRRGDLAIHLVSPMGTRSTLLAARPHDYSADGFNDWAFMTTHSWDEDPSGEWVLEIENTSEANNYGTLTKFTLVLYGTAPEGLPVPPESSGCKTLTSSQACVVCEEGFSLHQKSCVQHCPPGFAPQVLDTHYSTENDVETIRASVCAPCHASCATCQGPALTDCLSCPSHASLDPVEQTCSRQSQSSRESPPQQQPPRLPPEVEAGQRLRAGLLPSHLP
# FXIIa inh – factor XIIa (human) inhibition; P00748; purified FXIIa, Boc-QGR-AMC fluorogenic substrate, 2 h; 220,000 tested, 0.3% active; AID 800; inhibition, % at 5 µM; in the data active = inhibition above about 40%;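 note: 0% = enzyme with no compound and 100% = blank without enzyme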
# hK5 inh – inhibitors of human kallikrein 5; inhibition, % at 5 µM; AID 873; recombinant hK5, fluorogenic AMC substrate cleavage; 210,000 tested, 0.59% active;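 active = inhibition of 40% or more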;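 note: 0% = enzyme controls without compound and 100% = no-enzyme blanks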
# thrombin 1536 – blocks human thrombin protease activity; 220,000 tested, 0.26% active; alpha-thrombin, Boc-VPR-AMC fluorogenic substrate cleavage; P00734; AID 1046; inhibition, % at 5 µM;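 active = inhibition at or above 40%; inactive = inhibition below 40%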;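 note: 0% = enzyme with no compound and 100% = wells without enzyme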
#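 Material: Human alpha-thrombin protein | Buffer or medium: pH 7.5 Tris-saline with Tween 20 | Reagent: Boc-VPR-AMC substrate, 15 µM final | Schedule: Reaction at ambient temperature | Detection: AMC fluorescence at 355 nm excitation and 460 nm emission | Evaluation: Percent inhibition scaled between no-compound controls and no-enzyme blanks | Controls: no-compound enzyme wells and no-enzyme blanks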
# Starred values were filed as active, the others as inactive; x = not tested or not shown. Rows were chosen to be rich in hits. Some 1.4% of all compounds tested hit in one or more screens of this group.
SMILES,FXIa inh,Calpain2 inh,Furin inhibitor,FXIIa inh,hK5 inh,thrombin 1536
CCOC(=O)N1CCC2(CC1)C(C#N)=C(N)Oc1n[nH]c(CSc3ccc(C)cc3)c12,4,91*,-23,2,-17,-2
O=C(CSc1ccccn1)C12CC3CC(CC(C3)C1)C2,-1,51*,-15,10,1,0
COc1ccc(C(=O)c2ccccc2)c2c(O)ccc(C(=O)c3ccccc3)c12,5,-27,-12,9,-21,0
O=[N+]([O-])c1ccc2nc(-[n+]3c(-c4ccccc4)cc(-c4ccccc4)cc3-c3ccccc3)[nH]c2c1,-3,-157,14,5,-5,-2
CNC(=O)COC(=O)c1cc2c(C)nn(-c3ccc(F)cc3)c2s1,5,-46,-19,1,2,2
COc1ccc(-c2cnc(N)n2C)cc1,-2,-3,-26,7,-2,-6
COC(=O)CN1C(=O)C(O)(CC(=O)c2ccc(Cl)cc2)c2ccccc21 (stereo unspecified),7,14,-17,9,8,41*
COc1ccc(S(=O)(=O)N(CCCN2CCCC2=O)Cc2cc3c(C)cc(C)cc3[nH]c2=O)cc1,-6,-69,-27,-1,133*,6
CCCCCCN1C=CC=C/C1=C/C=C(C#N)C#N,7,1,30*,15,-6,5
CC(=O)c1c(C(C)=O)c(C)n(C(c2ccccc2)c2ccccc2)c1C,-3,51*,-20,3,0,-3
O=c1c2ccccc2nc(SCc2ccccc2F)n1C1CCCC1,6,0,-14,8,-7,-5
Cc1ccc2c(c1)sc[n+]2Cc1ccccc1,-8,10,-3,-14,-3,-6
COc1ccc(C2C3C(=O)N(Cc4ccccc4)C(=O)C3ON2c2ccccc2)c(OC)c1OC (stereo unspecified),7,26,-11,13,52*,19
Nc1cc(Oc2cccnc2)cc([N+](=O)[O-])c1,-9,47,-7,-1,x,-8
COc1cc(CNC(=O)c2ccc(Cn3nc(C)c(Cl)c3C)o2)cc(OC)c1,5,13,-23,5,-15,-2
O=C1OC(Nc2ccc(Cl)cn2)c2ccccc21 (stereo unspecified),-6,-17,-10,-2,2,-6
Cc1n[nH]c(C)c1N1C(=O)c2cccc3cc(Br)cc(c23)C1=O,2,13,-16,14,-3,1
Cc1ccc(N(CC(O)CN2C(=O)NC(C)(C)C2=O)S(=O)(=O)c2ccc(C)cc2)cc1 (stereo unspecified),34,13,11,49*,31,12
CC(=O)Nc1nonc1NC(=O)CSc1ccccn1,11,-23,-5,70*,4,0
CCOC(=O)C1CCN(c2ccc(Cl)nn2)CC1,-1,7,-19,0,-13,3
O=C(CN1C(=O)c2cccc3cccc1c23)NCc1ccc2c(c1)OCO2,2,-72,-11,105*,41*,20
CCCN1C(=O)C2C(C(=O)Nc3cccc(OC)c3)C3C=CC2(O3)C1C(=O)NC1CCCCC1 (stereo unspecified),0,-4,-6,15,-18,3
O=C(O)c1cccc(Cn2c(Cl)c(/C=N/NC(=O)c3cc4ccccc4cc3O)sc2=O)c1,13,59*,-13,11,5,3
O=C(/C=C/c1ccc([N+](=O)[O-])cc1)NCCSc1ccccc1,1,57*,-14,4,-17,-6
COc1ccc(N2CC(C(=O)Nc3nnc(SCC(=O)c4ccccc4)s3)CC2=O)cc1 (stereo unspecified),11,-25,2,15,63*,24
SMILES,FXIa inh,Calpain2 inh,Furin inhibitor,FXIIa inh,hK5 inh,thrombin 1536
O=C(NCc1ccccc1)c1ccc2c(=O)n(CC3CCCO3)c(=S)[nH]c2c1 (stereo unspecified),3,22,-16,17,23,2
COc1ccc(CCCc2nnc(SCC(=O)Nc3ccc(C)c(C)c3)o2)cc1,-1,60*,-13,6,-24,-10
COC(=O)c1ccc2nc(NC(=O)CSCC(=O)OCC(=O)c3ccccc3)sc2c1,6,-21,-8,9,-13,-3
CCCC12CN3CC(C)(CN(C1)C3c1ccc3c(c1)OCO3)C2=O (stereo unspecified),1,18,-13,7,-2,-4
Cn1cnnc1SCC(=O)Nc1ccc2c(c1)CCC2,16,-12,-13,24,-24,3
Cc1cc(NC(=O)CCC(=O)N(CCC(C)C)CC(=O)NCC2CCCO2)no1 (stereo unspecified),6,5,-25,11,6,1
CN1CCN(c2nc3ccccn3c(=O)c2/C=C(\C#N)S(=O)(=O)c2ccccc2)CC1,6,17,-2,15,4,4
CC(C)CC[n+]1ccn(-c2nc3ccccc3nc2[N-]S(=O)(=O)c2ccccc2)c1,2,-277,-5,15,-17,1
Cc1ccc2nc(NC(=O)CSCC(=O)OCC(=O)c3ccc(Br)cc3)sc2c1,7,-4,-7,19,9,92*
CCCC(C)C(=O)Nc1ccc(F)c(Cl)c1 (stereo unspecified),27,17,-14,38,19,62*
COc1cccc2sc(/N=C/N(C)C)nc12,24,15,9,46*,35,22
Cc1ccc(C)c(NC(=O)CN(C)C(=O)CCN2C(=O)c3ccccc3C2=O)c1,4,10,-13,46*,53*,8
COc1ccc(-c2[nH]nc3c2C(c2ccsc2)C(C#N)=C(N)O3)cc1 (stereo unspecified),-3,-10,-13,-1,81*,4
CN(C)CCNC(=O)CNC(=S)N(Cc1ccccc1)Cc1ccccc1F,-2,38,-19,5,-5,-8
O=C(NCc1ccc2c(c1)OCO2)c1cc([N+](=O)[O-])ccc1N1CCCCC1,6,22,-23,13,-3,0
Cc1nn(C)c(C)c1/C=C(/C(=O)C(C)C)n1cncn1,42*,12,-4,25,40*,7
CCOC(=O)CN1CC23C=CC(O2)C(C(=O)Nc2ccc(OCC)cc2)C3C1=O (stereo unspecified),7,5,-21,15,43*,4
CCOc1ccc(NC(=O)Cn2cncc2-c2ccc([N+](=O)[O-])cc2)cc1,10,-39,-10,30,41*,9
O=C(NCCc1c[nH]c2ccccc12)C(=O)NCC(c1cccnc1)N1CCN(c2ccccc2)CC1 (stereo unspecified),-7,-12,-12,0,-9,-2
CCOC(=O)N1CCN(C(=O)c2ccccc2NC(=O)c2ccc(F)cc2)CC1,11,25,-12,13,58*,27
COc1cc(NC(=O)SC2=NCCS2)cc(OC)c1,1,23,-13,9,0,3
Cc1ccsc1C(=O)NNC(=O)C1CC=CCC1C(=O)O (stereo unspecified),11,13,-5,12,55*,23
CCOC(=O)/C(C)=C1\NC(C)(C)Cc2ccccc21,5,2,-26,65*,40,-2
CCCc1nnc(SCC(=O)N2CCCCC2C)n1CC (stereo unspecified),-10,-10,-10,-1,-10,4
